Experimental findings from ChEMBL document CHEMBL3627704, “Synthesis, quorum sensing inhibition and docking studies of 1,5-dihydropyrrol-2-ones” (Bioorg Med Chem, 2015) are described below.

Activity calls are given as the source filed them. The calls are words filed in the database; no cut-off is given here.

The subject of this assay is Escherichia coli. The assay can be described thus: Inhibition of quorum sensing in Escherichia coli JB357 expressing green fluorescent protein assessed as reduction of OHHL-induced GFP expression after 2 hrs by fluorescence assay relative to OHHL. In a few lines:
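E. coli JB357 carrying Vibrio fischeri luxR-PluxI-gfp(ASV) reporter; OHHL at final 10, 20, 50 or 100 nM in culture medium, triplicate wells, with dihydropyrrol-2-one at 0–10 mg/mL. Incubated 2 h at 37 °C; GFP fluorescence read relative to solvent control (100%). ID40 taken for each OHHL level and plotted against OHHL. AIC40 is the gradient of the fit forced through origin (inhibitor mol : OHHL mmol).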

For `CCCCCC(Br)C1=CC(=C(Br)Br)N(Cc2ccccc2)C1=O` (stereo unspecified), the inhibition entry is “inactive”.
With `CCCCCCC1=CC(=C(Br)Br)N(c2ccccc2)C1=O`, the Ratio turned out to be 248.
For `CCCC(Br)C1=CC(=C(Br)Br)N(Cc2ccccc2)C1=O` (stereo unspecified), the inhibition entry was “inactive”.
On to `CCCCC1=C(Br)/C(=C/Br)N(CCCC)C1=O`, for which the Ratio stood at 279.
Turning to `CCCCCC(O)C1=CC(=C(Br)Br)N(Cc2ccccc2)C1=O` (stereo unspecified), the inhibition result was “inactive”.
Regarding `CCCCC1=C(Br)/C(=C/Br)N(c2ccccc2)C1=O`, the inhibition result was “inactive”.
In the case of `O=C1C=C(Br)C2(CBr)OCCN3C(=O)C=C(Br)C3(CBr)OCCN12` (stereo unspecified), the Ratio is 78.
Turning to `CCCCCC(Br)C1=CC(=C(Br)Br)N(c2ccccc2)C1=O` (stereo unspecified), the inhibition entry is “inactive”.
Same read-out and setting: then `CCCC(O)C1=CC(=C(Br)Br)N(Cc2ccccc2)C1=O` (stereo unspecified), with “inactive”; and `CCCCCCN1C(=O)C=C(Br)/C1=C/Br`, with “inactive”.
In the case of `CCCCCCCCN1C(=O)C=C(Br)C1=C(Br)Br`, the inhibition entry was “inactive”.
Same read-out and setting: to `CCCCCCCCCCCCN1C(=O)C=C(Br)/C1=C/Br` belongs “inactive”.
Same read-out and setting: to `CCCCC1=CC(=C(Br)Br)N(CCCC)C1=O` belongs “inactive”.
In the case of `O=C1C=C(Br)C2(CBr)OCCCN3C(=O)C=C(Br)C3(CBr)OCCCN12` (stereo unspecified), the Ratio turned out to be 112.
For the molecule `CCCCCCC1=C(Br)/C(=C/Br)N(Cc2ccccc2)C1=O`, the inhibition result was “inactive”.
`CCCCCCN1C(=O)C=C(Br)C1=C(Br)Br`: the inhibition result is “inactive”.
For the molecule `CC(C)CN1C(=O)C=C(Br)C1=C(Br)Br`, the Ratio was 65.
Still for that read-out and setting: then `CCCCCCC1=CC(=C(Br)Br)N(Cc2ccccc2)C1=O`, with 140.
Consider `CCCCCCC1=CC(=C(Br)Br)N(CCCC)C1=O`, for which the inhibition entry is “inactive”.
Same read-out and setting: then `CCCCCC(O)C1=CC(=C(Br)Br)N(c2ccccc2)C1=O` (stereo unspecified), with “inactive”; and `CCCCCCC1=C(Br)/C(=C/Br)N(c2ccccc2)C1=O`, with “inactive”.
On to `O=C1C=C(Br)C(=C(Br)Br)N1Cc1ccccc1`, for which the Ratio worked out at 150.
Regarding `CCCCN1C(=O)C=C(Br)C1=C(Br)Br`, the inhibition result was “inactive”.
On the same count and under the same terms, to `O=C1C=C(Br)/C(=C/Br)N1c1ccccc1` belongs “inactive”.
The same measure, in the same setting: then `CCCCC1=CC(=C(Br)Br)N(c2ccc(C)cc2)C1=O`, with “inactive”.
Regarding `CCCC(Br)C1=CC(=C(Br)Br)N(c2ccccc2)C1=O` (stereo unspecified), the Ratio was 1.95.
As for `CCCCCCCCCCCCN1C(=O)C=C(Br)C1=C(Br)Br`, the inhibition result was “inactive”.
For `CCCCN1C(=O)C=C(Br)/C1=C/Br`, the Ratio turned out to be 19.
Same read-out and setting: to `O=C1C=C(Br)/C(=C/Br)N1Cc1ccccc1` belongs 26.
`CCCC(O)C1=CC(=C(Br)Br)N(c2ccccc2)C1=O` (stereo unspecified): the inhibition result was “inactive”.
`CCCCC1=CC(=C(Br)Br)N(c2ccccc2)C1=O`: the Ratio worked out at 97.
With `CCCCC1=C(Br)/C(=C/Br)N(Cc2ccccc2)C1=O`, the inhibition entry was “inactive”.
Take `CC(C)CN1C(=O)C=C(Br)/C1=C/Br`: the inhibition entry is “inactive”.
On to `CCCCC1=CC(=C(Br)Br)N(Cc2ccccc2)C1=O`, for which the Ratio was determined as 220.
Consider `CCCCCCC1=C(Br)/C(=C/Br)N(CCCC)C1=O`, for which the inhibition entry is “inactive”.
For the molecule `CCCCCCCCN1C(=O)C=C(Br)/C1=C/Br`, the Ratio was found to be 20.
